16 molecules from PubChem BioAssay can be followed below.

The nature of assay [1]: reducers of endogenous Her2 protein level, primary screen, SKBR3 breast tumor cells, AlphaScreen, ATP viability (AID 461).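 As to Her2 level: lower value means less Her2 protein in the cells.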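 As to viability: percent of carrier control wells set as 100% viability.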 Particulars: 18-24 h, measured here: SKBR3 viability, ATP luminescence, at 10 µM. For orientation: In Alpha technology, singlet oxygen from a donor bead excites a nearby acceptor bead.
Assay [2] addresses Receptor tyrosine-protein kinase erbB-2 (Homo sapiens) (UniProt P04626). The description is as above. The note with it: 18-24 h, at 10 µM, stronger effect = lower value.
Assay [3] can be described thus: SK-BR-3 cell growth inhibitors, pilot screen, 24 h, human (AID 572;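 active = viability at or below 10% of carrier control in both of two separate runs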;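 also: compound exposure lasted between 18 and 24 h rather than exactly 24 h; 100% = carrier-treated control wells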). The note with it: SK-BR-3 viability, CellTiter-Glo luminescence, at 10 µM, stronger effect = lower value.
Assay [4] can be described thus: HUVEC growth inhibition – cell-based, human, primary screen (AID 575;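 active = viability at or below 30% in both replicate assays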;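 also: 100% = median of untreated cell wells with 0.1% DMSO on each plate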). The note with it: HUVEC proliferation, CellTiter-Glo luminescence, 72 h; at 10 µM; stronger effect = lower value. The method in brief: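 material = primary HUVEC, no more than 12 passages | input = 1250 cells per well | controls = vehicle and MePR control wells | measured by = CTG luminescence | times = 72 h compound incubation | format = collagen-coated 384-well format | read-out = % viability vs DMSO wells | doses = single 10 µM dose, 0.1% DMSO, from 5x medium stock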
On the technique in general: Cellular ATP, detected with luciferase, serves as a proxy for viable cell number.

Assay [5] is described as follows: growth inhibitors of H69AR lung tumor, primary screen, human, duplicate replicates (AID 580;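 active = viability at or under a set limit in both replicates, limit being median viability minus 3 SD, cut at about 48% in these data, passing the limit was not always enough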;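 also: 100% = mean luminescence of untreated wells and 0% = no signal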). The note with it: H69AR lung tumor cells viability, ATP luminescence, 72 h; at 10 µM; stronger effect = lower value.
A short description of assay [6]: reversal of MRP1-mediated doxorubicin resistance, pilot screen, H69AR cells, doxorubicin co-treatment (AID 601;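 active = viability loss from added drug above about 55%, and viability with drug at most 40%, in both replicates, limit read from the data, passing the limit was not always enough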). The note with it: CellTiter-Glo, 72 h, at 10 µM; for differential viability (reversal): stronger effect = higher value.
The nature of assay [7]: 384-well plate pilot, post-Golgi transport modulator project, inhibition of yeast transport mutant growth (AID 636; in the data active = inhibition above about 31%). Particulars: absorbance 615 nm, about 18 h, stronger effect = higher value.
Assay [8] in a line: growth suppression of yeast trafficking mutant, preliminary HTS, modulators of trafficking downstream of Golgi apparatus project, 1536-format plate, OD 615 nm (AID 637; in the data active = inhibition above about 30%). Particulars: yeast transport mutant growth, absorbance 615 nm, 18 h; stronger effect = higher value.
The mark [9] stands for this setting: H69AR cells + 2 uM doxorubicin, measured here: viability with 2 uM doxorubicin, stronger effect = lower value.
Setting [10] is: H69AR cells, compound alone cytotoxicity.

Active and inactive are the calls of the source.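 The calls were made as follows, unless noted: active = Her2 level under about 52% in both replicate screens, with viability over 70% of control (limit read from the data); inconclusive = Her2 under the limit in one screen only, or viability under 70%; inactive = Her2 level above the set limit.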

Chain of Receptor tyrosine-protein kinase erbB-2 (Homo sapiens) (P04626 whole entry, looked up): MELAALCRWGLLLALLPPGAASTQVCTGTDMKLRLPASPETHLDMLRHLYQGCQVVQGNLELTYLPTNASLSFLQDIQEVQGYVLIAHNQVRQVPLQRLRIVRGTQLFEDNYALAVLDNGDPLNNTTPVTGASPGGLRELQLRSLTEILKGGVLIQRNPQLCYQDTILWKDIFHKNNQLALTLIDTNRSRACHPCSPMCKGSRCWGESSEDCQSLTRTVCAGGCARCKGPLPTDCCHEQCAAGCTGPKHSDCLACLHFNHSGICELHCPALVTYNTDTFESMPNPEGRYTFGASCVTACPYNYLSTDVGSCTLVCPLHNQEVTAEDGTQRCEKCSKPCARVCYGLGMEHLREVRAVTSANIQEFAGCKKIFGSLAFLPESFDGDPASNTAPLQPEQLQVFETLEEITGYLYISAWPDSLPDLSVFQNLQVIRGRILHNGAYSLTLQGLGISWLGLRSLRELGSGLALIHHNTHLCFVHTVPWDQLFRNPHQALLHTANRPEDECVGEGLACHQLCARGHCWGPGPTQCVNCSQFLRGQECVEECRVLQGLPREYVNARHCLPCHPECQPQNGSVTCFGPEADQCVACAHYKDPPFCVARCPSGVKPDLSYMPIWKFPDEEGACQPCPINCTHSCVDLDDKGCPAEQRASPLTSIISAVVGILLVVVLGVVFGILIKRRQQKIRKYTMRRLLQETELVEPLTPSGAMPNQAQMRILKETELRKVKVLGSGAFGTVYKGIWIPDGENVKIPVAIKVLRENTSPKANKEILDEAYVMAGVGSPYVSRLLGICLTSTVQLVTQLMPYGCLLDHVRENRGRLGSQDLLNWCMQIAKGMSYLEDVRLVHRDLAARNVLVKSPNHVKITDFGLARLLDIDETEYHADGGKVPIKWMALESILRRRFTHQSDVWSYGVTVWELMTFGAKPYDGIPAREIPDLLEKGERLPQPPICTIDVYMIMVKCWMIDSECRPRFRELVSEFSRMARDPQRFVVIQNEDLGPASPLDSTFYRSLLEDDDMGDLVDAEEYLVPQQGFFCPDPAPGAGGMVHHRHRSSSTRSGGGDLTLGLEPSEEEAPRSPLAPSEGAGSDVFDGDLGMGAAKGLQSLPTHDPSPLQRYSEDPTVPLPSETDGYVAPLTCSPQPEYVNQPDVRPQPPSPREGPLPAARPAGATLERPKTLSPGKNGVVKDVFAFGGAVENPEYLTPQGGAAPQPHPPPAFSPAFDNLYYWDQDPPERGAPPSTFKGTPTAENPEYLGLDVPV

In general, viability refers to a read-out of living cells in per cent, often relative to untreated cells. What is called inhibition is the change of the read-out against control, counted positive when it falls. In the case of `COc1ccc(-c2nnc(SCC#N)o2)cc1`, the viability in assay [1] was 104%; in assay [3], 104% (inactive); in assay [4], 107% (inactive); in assay [5], 103% (inactive); in assay [6] (setting [9]) it was 89.1%; in assay [6] (setting [10]) it was 103%. For the same molecule, the Her2 level in assay [2] was 91.5% (inactive). In assay [6] (H69AR cells + 2 uM doxorubicin), the differential viability (reversal) is 13.6% (inactive). Besides, the figures for the inhibition in assay [7] and in assay [8] were -5.47% (inactive) and 0.65% (inactive), respectively.
For the molecule `CCSc1nc2c(c(=O)n1CC)SC(C)C2` (stereo not given), the viability in assay [1] is 102%; in assay [3] it was 102% (inactive); in assay [4] it was 111% (inactive); in assay [5], 94.1% (inactive); in assay [6] (setting [9]), 87.7%; in assay [6] (setting [10]) it was 94.1%. The Her2 level in assay [2] is 86.5% (inactive). Moreover, the differential viability (reversal) in assay [6] (H69AR cells + 2 uM doxorubicin) is 6.39% (inactive). The inhibition in assay [7] is -5.47% (inactive); in assay [8] it was 6.07% (inactive).
For the molecule `COC(=O)C1(C)NC(c2ccco2)C2C(=O)N(c3ccc(C)cc3)C(=O)C21` (stereo not given), the viability in assay [1] is 106%; in assay [3], 106% (inactive); in assay [4], 96.6% (inactive); in assay [5], 91.5% (inactive); in assay [6] (setting [9]), 94.5%; in assay [6] (setting [10]), 91.5%. Further, the Her2 level in assay [2] is 95% (inactive). Also, in assay [6] (H69AR cells + 2 uM doxorubicin), the differential viability (reversal) was -3% (inactive). In addition, the inhibition in assay [7] is -5.27% (inactive); in assay [8], -3.83% (inactive).
Take `CCCCCC1CC(CC(C)C(=O)Nc2nncs2)C(=O)O1` (stereo not given): the viability in assay [1] was 90.5%; in assay [3], 90.5% (inactive); in assay [4], 85.2% (inactive); in assay [5], 93.3% (inactive); in assay [6] (setting [9]), 85.4%; in assay [6] (setting [10]) it was 93.3%. The Her2 level in assay [2] was 86.5% (inactive). In addition, the differential viability (reversal) in assay [6] (H69AR cells + 2 uM doxorubicin) was 7.83% (inactive). Further, the inhibition in assay [7] is -5.6% (inactive); in assay [8] it was -2.86% (inactive).
Turning to `CCOC(=O)c1ccccc1NC(=O)c1ccc(NS(C)(=O)=O)cc1`, the viability in assay [1] was 93.5%; in assay [3], 93.5% (inactive); in assay [4], 97% (inactive); in assay [5], 80.7% (inactive); in assay [6] (setting [9]), 82.7%; in assay [6] (setting [10]), 80.7%. Further, the Her2 level in assay [2] is 83.5% (inactive). The differential viability (reversal) in assay [6] (H69AR cells + 2 uM doxorubicin) is -1.98% (inactive). Moreover, the results for the inhibition in assay [7] and in assay [8] were -4.53% (inactive) and -3.81% (inactive), respectively.
As to `CCn1nc(NC(=O)c2cccnc2)c2cc3ccccc3nc21`, the viability is 90% in assay [1]; 90% (inactive) in assay [3]; 84.4% (inactive) in assay [4]; 89.8% (inactive) in assay [5]; 74.6% in assay [6] (setting [9]); 89.8% in assay [6] (setting [10]). Besides, in assay [2], the Her2 level is 70.5% (inactive). Also, the differential viability (reversal) in assay [6] (H69AR cells + 2 uM doxorubicin) is 15.2% (inactive). The inhibition in assay [7] is -8.38% (inactive); in assay [8], -3.17% (inactive).
On to `C=CCc1cc(C(=O)N2CCCCC2)ccc1O`, for which the viability is 104% in assay [1]; 104% (inactive) in assay [3]; 88% (inactive) in assay [4]; 92.3% (inactive) in assay [5]; 108% in assay [6] (setting [9]); 92.3% in assay [6] (setting [10]). Further, the Her2 level in assay [2] was 100% (inactive). Also, in assay [6] (H69AR cells + 2 uM doxorubicin), the differential viability (reversal) was -15.2% (inactive). Besides, the inhibition was -2.5% (inactive) in assay [7] and 8.2% (inactive) in assay [8].
Consider `Cc1ccc2[nH]c3c(N4CCOCC4)ncnc3c2c1`, for which the viability in assay [1] is 116%; in assay [3], 116% (inactive); in assay [4] it was 76.3% (inactive); in assay [5], 85.5% (inactive); in assay [6] (setting [9]) it was 101%; in assay [6] (setting [10]) it was 85.5%. Moreover, the Her2 level in assay [2] is 95% (inactive). Besides, in assay [6] (H69AR cells + 2 uM doxorubicin), the differential viability (reversal) is -15.7% (inactive). In addition, the inhibition in assay [7] was -3.68% (inactive); in assay [8] it was 8.2% (inactive).
In the case of `O=C(CSc1nc2ccccc2o1)Nc1ccccc1`, the viability in assay [1] was 107%; in assay [3], 107% (inactive); in assay [4] it was 105% (inactive); in assay [5], 79% (inactive); in assay [6] (setting [9]), 90.4%; in assay [6] (setting [10]), 79%. In addition, the Her2 level in assay [2] was 124% (inactive). In addition, in assay [6] (H69AR cells + 2 uM doxorubicin), the differential viability (reversal) is -11.4% (inactive). In addition, the inhibition is -0.9% (inactive) in assay [7] and -4.83% (inactive) in assay [8].
On to `CCCCC(CC)C(=O)Nc1ccc(Cl)cn1` (stereo not given), for which the viability was 103% in assay [1]; 103% (inactive) in assay [3]; 98.3% (inactive) in assay [4]; 94.3% (inactive) in assay [5]; 82.1% in assay [6] (setting [9]); 94.3% in assay [6] (setting [10]). Also, the Her2 level in assay [2] was 102% (inactive). The differential viability (reversal) in assay [6] (H69AR cells + 2 uM doxorubicin) is 12.2% (inactive). Besides, the results for the inhibition in assay [7] and in assay [8] were -5.47% (inactive) and 1.97% (inactive), respectively.
For the molecule `Cn1c(SCC(=O)Nc2ccc3c(c2)OCO3)nnc1-c1cnccn1`, the viability is 106% in assay [1]; 106% (inactive) in assay [3]; 93.5% (inactive) in assay [4]; 94.6% (inactive) in assay [5]; 88.1% in assay [6] (setting [9]); 94.6% in assay [6] (setting [10]). For the same molecule, the Her2 level in assay [2] was 82.5% (inactive). In assay [6] (H69AR cells + 2 uM doxorubicin), the differential viability (reversal) was 6.5% (inactive). Further, the figures for the inhibition in assay [7] and in assay [8] were -6.05% (inactive) and 2.33% (inactive), respectively.
Regarding `Cc1ccc(-c2nnn(CC(=O)NC3CC4CCC3C4)n2)cc1` (stereo not given), the viability in assay [1] is 109%; in assay [3] it was 109% (inactive); in assay [4], 118% (inactive); in assay [5], 93.3% (inactive); in assay [6] (setting [9]) it was 88.2%; in assay [6] (setting [10]), 93.3%. In addition, the Her2 level in assay [2] is 91% (inactive). The differential viability (reversal) in assay [6] (H69AR cells + 2 uM doxorubicin) is 5.1% (inactive). Also, the inhibition in assay [7] was -6.58% (inactive); in assay [8], -6.77% (inactive).
`Cc1cc(C)nc(SCC(=O)Nc2ncc3c(n2)CCCC3=O)n1`: the viability was 98.5% in assay [1]; 98.5% (inactive) in assay [3]; 99% (inactive) in assay [4]; 112% (inactive) in assay [5]; 99.3% in assay [6] (setting [9]); 112% in assay [6] (setting [10]). The Her2 level in assay [2] was 93.5% (inactive). For the same molecule, the differential viability (reversal) in assay [6] (H69AR cells + 2 uM doxorubicin) is 12.5% (inactive). The inhibition in assay [7] is -1.17% (inactive); in assay [8], -4.13% (inactive).
As for `N#Cc1nc(-c2ccco2)oc1N1CCN(c2cccc(Cl)c2)CC1`, the viability was 87% in assay [1]; 87% (inactive) in assay [3]; 90.1% (inactive) in assay [4]; 90% (inactive) in assay [5]; 95.2% in assay [6] (setting [9]); 90% in assay [6] (setting [10]). Moreover, the Her2 level in assay [2] was 85.5% (inactive). For the same molecule, the differential viability (reversal) in assay [6] (H69AR cells + 2 uM doxorubicin) is -5.21% (inactive). Besides, the figures for the inhibition in assay [7] and in assay [8] were -4.13% (inactive) and 4.29% (inactive), respectively.
`Cc1c(C(=O)Nc2cnccn2)oc2ccccc12`: the viability was 110% in assay [1]; 110% (inactive) in assay [3]; 58.6% (inactive) in assay [4]; 37.4% (active) in assay [5]; 72.7% in assay [6] (setting [9]); 37.4% in assay [6] (setting [10]). Moreover, in assay [2], the Her2 level was 72% (inactive). Further, the differential viability (reversal) in assay [6] (H69AR cells + 2 uM doxorubicin) is -35.3% (inactive). Besides, the inhibition in assay [7] is -5.6% (inactive); in assay [8] it was 3.49% (inactive).
Turning to `CCN(Cc1nc2ccccc2c(=O)[nH]1)Cc1cc(=O)oc2cc(C)c(C)cc12`, the viability in assay [1] was 107%; in assay [3], 107% (inactive); in assay [4] it was 63% (inactive); in assay [5] it was 62.9% (inactive); in assay [6] (setting [9]), 42%; in assay [6] (setting [10]), 62.9%. Besides, in assay [2], the Her2 level was 102% (inactive). Further, in assay [6] (H69AR cells + 2 uM doxorubicin), the differential viability (reversal) is 21% (inactive). Moreover, the figures for the inhibition in assay [7] and in assay [8] were -4.68% (inactive) and -1.67% (inactive), respectively.
